Sampled rows, rich in hits. Any-hit rate of the full collection: about 2.9%.
TRPC6 inhibitor = mouse TRPC6 channel inhibition; 310,000 tested, 1.1% active; AID 2553; HEK293-TRPC6, membrane potential dye, ACh-evoked depolarization; stronger effect = lower value; B-score at 10 µM; Q61143;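 active = B-score under library mean minus 3 SD, initial fluorescence not abnormally high, positive integrated signal ratio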;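 also: B-score derived from integrated fluorescence ratio over the kinetic read; more negative B-score means stronger inhibition of depolarization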
Target sequence (Q61143 whole entry, looked up): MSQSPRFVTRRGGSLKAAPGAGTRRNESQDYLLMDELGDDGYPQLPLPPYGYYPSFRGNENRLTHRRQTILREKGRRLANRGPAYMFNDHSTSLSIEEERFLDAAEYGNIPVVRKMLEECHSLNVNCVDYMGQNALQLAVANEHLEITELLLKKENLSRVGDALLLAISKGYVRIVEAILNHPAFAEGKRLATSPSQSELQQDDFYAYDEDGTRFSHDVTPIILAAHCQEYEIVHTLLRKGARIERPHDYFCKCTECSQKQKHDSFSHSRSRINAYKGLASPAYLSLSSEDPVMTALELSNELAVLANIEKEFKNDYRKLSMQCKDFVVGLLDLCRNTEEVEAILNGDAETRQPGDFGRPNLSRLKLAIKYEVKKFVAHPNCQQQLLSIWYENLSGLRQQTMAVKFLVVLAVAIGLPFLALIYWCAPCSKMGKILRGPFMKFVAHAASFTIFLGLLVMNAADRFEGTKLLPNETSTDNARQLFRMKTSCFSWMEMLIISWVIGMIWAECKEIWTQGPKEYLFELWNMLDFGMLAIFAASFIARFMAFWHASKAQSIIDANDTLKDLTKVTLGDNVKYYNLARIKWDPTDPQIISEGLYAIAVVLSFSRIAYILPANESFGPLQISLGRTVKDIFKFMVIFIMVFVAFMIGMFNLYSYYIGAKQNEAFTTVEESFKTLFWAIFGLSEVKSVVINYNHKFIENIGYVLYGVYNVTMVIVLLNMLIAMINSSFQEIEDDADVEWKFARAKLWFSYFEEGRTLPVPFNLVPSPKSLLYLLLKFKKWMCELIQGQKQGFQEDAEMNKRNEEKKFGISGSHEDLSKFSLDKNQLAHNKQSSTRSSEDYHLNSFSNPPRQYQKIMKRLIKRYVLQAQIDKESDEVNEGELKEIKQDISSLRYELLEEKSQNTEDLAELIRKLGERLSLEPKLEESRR
TRPC4 act = TRPC4 (mouse) channel activation. Q9QUQ5. HEK293 TRPC4beta/mu-opioid, Fluo4 calcium fluorescence; stronger effect = higher value. B-score at 10 µM. 310,000 tested, 0.49% active. AID 2237;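 active = B-score above 5 SD of library B-scores, and initial fluorescence ratio not above library mean plus 5 SD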;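 also: positive B-score marks a calcium rise read as TRPC4 activation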
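System: HEK293 cells stably co-expressing mouse TRPC4beta and mu-opioid receptor; Schedule: Fluo4 dye loading 45 min at room temperature, 110 s recording; Detection: Fluo4 fluorescence, kinetic; Evaluation: B-scored integrated calcium fluorescence ratio; Controls: buffer (low) and maximal DAMGO (high).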
TRPC4 potent = TRPC4 (mouse) allosteric potentiation; Q9QUQ5; HEK293 TRPC4beta/mu-opioid, DAMGO EC20, Fluo-4 Ca2+ flux; stronger effect = higher value; B-score at 10 µM; 310,000 tested, 0.42% active; AID 2227;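 active = B-score of calcium response area above 5 SD of library B-scores, with initial fluorescence ratio within 5 SD of library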
TRPC4 inh = TRPC4 (mouse) channel inhibition | B-score at 10 µM | HEK293 TRPC4beta/mu-opioid, DAMGO-evoked Fluo4 calcium flux; stronger effect = lower value | 300,000 tested, 0.39% active | Q9QUQ5;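 active = B-score over 3 SD under the library average, no early fluorescence shift, positive overall ratio signal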
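test system = HEK293 cells with stable TRPC4beta plus mu-opioid receptor expression | detection = Fluo4 Ca2+ flux fluorescence | read-out = integrated fluorescence ratio relative to baseline, converted to per-well B score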
TRPC6 act = mouse TRPC6 channel activation. HEK293-TRPC6 membrane potential dye fluorescence; stronger effect = higher value. B-score at 10 µM. 310,000 tested, 0.13% active. AID 2550;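 active = B-score of the integrated fluorescence ratio above library mean plus 3 SD, and starting fluorescence ratio within library mean plus 5 SD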;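 also: higher score means more depolarization so channel activation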
Kir21 inh = Kir2.1 (mouse) channel inhibition | B-score at 10 µM | HEK293-Kir2.1, FluxOR thallium flux fluorescence; stronger effect = lower value | P35561 | AID 1672 | 310,000 tested, 0.85% active;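 active = fluorescence ratio B-score at or below minus 3 SD of library scores, with starting-brightness B-score within 2 SD, cut at about -4.2 in these data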;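 also: channel flux triggered by added potassium and thallium sulfate stimulus; B-score of peak minus minimum fluorescence over baseline after thallium stimulus; more negative B-score means stronger Kir2.1 block with less thallium influx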
Of the large screens only hits and unclear results are named; the others gave an inactive call.

CCSc1ncccc1-c1nc2ccccc2[nH]1	TRPC4 inh -7
S=C(NCc1ccccc1)N1CCN(c2ccccc2)CC1	none
Cc1ccc2c(c1)N(C(=O)CCC(=O)Nc1ccccc1Cl)CC(C)O2 (configuration not stated)	TRPC4 inh -8
O=C(Nc1cccc(C(F)(F)F)c1)c1cccc(NS(=O)(=O)c2ccc(Br)c(C(=O)O)c2)c1	none
Cc1nc2ccccc2nc1N1CCC(C)CC1	none
Cc1cccc(C(=O)Nc2sc(-c3ccccc3)cc2C(=O)O)c1	TRPC4 inh -6
COc1cc(S(=O)(=O)N2CCN(Cc3ccccc3)CC2)ccc1Br	TRPC4 potent 10
N=c1c2c(-c3ccccc3)c(-c3ccccc3)n(Cc3ccco3)c2ncn1CCCn1ccnc1	Kir21 inh -7.7
Nc1ccc(C(=O)N/N=C/c2cn(Cc3ccc(F)cc3)c3ccccc23)cc1	none
CC(=O)Nc1ccc(NC(=O)C(C)OC(=O)CNS(=O)(=O)c2cccc(Cl)c2)cc1 (configuration not stated)	none
O=C(NCCCN1CCOCC1)c1ccc(NC(=O)C2COc3ccccc3O2)cc1 (configuration not stated)	TRPC4 act 78, TRPC4 inh -6
Cc1nccn1CCN(C)Cc1cn(Cc2ccccc2)nc1-c1ccc2c(c1)OCO2	Kir21 inh -5.5
N=c1n(CCN2CCCCC2)c2ccccc2n1CC(O)c1cccc(Br)c1 (configuration not stated)	Kir21 inh -6.8
CCCCCC(=O)Nc1ccc2ccccc2c1	none
CCCCCc1ccc(OCCOCCn2c[n+](C)c3ccccc32)c(CCCCC)c1	TRPC4 act 51
CN1CCN(C2=Cc3ccccc3Sc3cc(F)c(F)cc32)CC1	Kir21 inh -4.4
O=C(Oc1ccc(=O)n(-c2ccccc2)n1)c1ccc(Cl)cc1	Kir21 inh -4.3
Cc1ncsc1CCOC(=O)c1cccnc1	none
Cc1nc(S/C(=C/c2ccc(-c3cc(Cl)ccc3C)o2)C(=O)O)n[nH]1	TRPC4 inh -6
CC(C)(C)OC(=O)N[C@@H](Cc1ccccc1)c1nnc(S(=O)(=O)Cc2cccc(F)c2)o1	none
CC1CCN(CCOCCOc2ccc(Br)cc2Cl)CC1	Kir21 inh -7.6
CCOC(=O)c1cn(CC#N)c2cc(F)c(F)cc2c1=O	none
COc1ccc(/C=C(\C#N)c2nc3ccccc3[nH]2)cc1O	none
CC12CCCCN1CCCc1c2[nH]c2ccccc12 (configuration not stated)	TRPC4 act 91
CCN1CCN(c2ccc(S(=O)(=O)N3CCOCC3)cc2NC(=O)c2ccc(Cl)cc2Cl)CC1	none
CC1CCc2c(sc(/N=C/N(C)C)c2C#N)C1 (configuration not stated)	TRPC4 inh -6
CN(C)C(CNc1ncnc2sccc12)c1cccs1 (configuration not stated)	TRPC4 act 70
CN(CCc1ccccn1)C(=O)Nc1ccc(F)cc1	TRPC4 act 63
O=C(O)C1C2CCC(CC2)C1C(=O)N1CCN(Cc2ccc(F)cc2)CC1 (configuration not stated)	TRPC4 act 87
CC(Oc1cccc(Cl)c1)C(=O)Nc1cc(S(=O)(=O)N2CCOCC2)ccc1N1CCCCC1 (configuration not stated)	none
CCOC(=O)C1(Cc2cccc(F)c2)CCN(Cc2cnc(C)s2)CC1	TRPC4 act 66
O=C(Nc1nc2ccccc2n1CCN1CCCCC1)C1CCCCC1	none
COc1ccc(Nc2cc(C)nc(NCc3ccccc3)n2)cc1	Kir21 inh -14
CN(CCc1nc2ccc(Cl)cc2[nH]1)Cc1nc(CC2CC2)no1	TRPC4 act 105
CS(=O)(=O)N(CC(O)CON=C1c2ccccc2-c2ccccc21)c1ccc(F)cc1 (configuration not stated)	none
COc1ccc(C(CNC(=O)C(C)c2ccc3cc(OC)ccc3c2)N(C)C)cc1 (configuration not stated)	TRPC4 act 204, Kir21 inh -4.9
Cn1nnnc1SCCNCc1cc(Cl)ccc1OCc1ccccc1	none
CC(=O)N(CCC(Cc1ccccc1)c1ccco1)Cc1ccco1 (configuration not stated)	Kir21 inh -12
CCn1cc(C(=O)O)c(=O)c2cc(F)c(N3CCN(C)CC3)cc21	none
Cc1ccc(S(=O)(=O)N2CCN3CCCC3C2)cc1 (configuration not stated)	none
CCCS(=O)(=O)N1CCN(Cc2ccc3c(c2)c2ccccc2n3CC)CC1	Kir21 inh -5.9
Cc1ccc(/C=N/NC(=O)CNC(=O)c2cccs2)o1	Kir21 inh -5.5
Cc1cc(C)c2nc(N(CCCN(C)C)C(=O)C3=COCCO3)sc2c1	none
N#CCNC(=O)C1CC(=O)N(CCc2ccc(F)cc2)C1 (configuration not stated)	none
COc1cccc(NC(=O)CCC(=O)N2CC(C)Oc3ccc(C)cc32)c1 (configuration not stated)	TRPC4 inh -7
COc1ccc(C(Nc2ccccn2)c2c(NC(=O)c3ccco3)sc(C)c2C)cc1OC (configuration not stated)	TRPC4 inh -6
CCc1ccc(OCC(=O)NC2CCCCC2)c(Br)c1	TRPC4 potent 55
COc1ccc(-c2nn(-c3ccccc3)cc2C(=O)N2CCN(S(=O)(=O)c3cccc(F)c3)CC2)cc1	none
CC(C)(C)N=C1NN=C(c2cc3ccccc3o2)CS1	TRPC4 potent 11
NS(=O)(=O)c1ccc(CCNC(=O)COC(=O)CC(c2ccccc2)c2ccccc2)cc1	Kir21 inh -5.1
CCN(C1CCCCC1)S(=O)(=O)c1ccc(OC)c(C)c1	Kir21 inh -5.4
Cc1ccccc1N1CC(O)(c2ccccc2)[N+]2=C1SCC2 (configuration not stated)	TRPC4 act 83
CCOC(=O)C(NC(=O)c1ccc(Cl)cc1Cl)(Nc1ccc(C)cc1)C(F)(F)F (configuration not stated)	none
O=C(C1CCCN(S(=O)(=O)c2ccccc2[N+](=O)[O-])C1)N1CCN(c2ccccc2)CC1 (configuration not stated)	none
CC(C)C[C@H](N)c1nnc(S(=O)(=O)Cc2cccc(F)c2)o1	Kir21 inh -7.9
COCC(C)NC(C(=O)Nc1cccc(C(C)=O)c1)c1ccccc1 (configuration not stated)	none
CCC1CCCCN1C(=O)c1sc2nc(C)nc(N(CC)CC)c2c1C (configuration not stated)	none
COc1ccc(Br)cc1CN(C)CC(=O)NCCc1ccc(S(N)(=O)=O)cc1	Kir21 inh -4.7
CCN(CCCNC(=O)COc1cc(=O)n(C)c2ccccc12)c1cccc(C)c1	Kir21 inh -6.8

Bioassay records (PubChem)
